{"source": "paper PMC3929337", "about": "(Biochemistry, 2014)", "key": {"[1]": {"test_system": "Aβ peptide variants in PS1 mutant-expressing cell lines", "conditions": "cited from earlier work"}, "[2]": {"test_system": "Notch 1 receptor (NΔE) proteolysis, NICD", "assay": "Cell-based Notch proteolytic processing assay", "set-up": "species or system human", "conditions": "H4-APP751/NΔE cells, 24 h; lowest concentration tested", "outline": "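H4 human neuroglioma cells stably overexpressing human APP751 were transfected with Myc-tagged NΔE Notch and treated for a further 24 h with serially diluted test compound, DMSO vehicle, or a dipeptidic γ-secretase inhibitor as positive control. Concentrations ranged up to 30 μM. Cells were harvested 48 h post-transfection. Lysates were Western blotted with anti-Myc for NΔE/NICD, an APP C-terminal antibody for holo-APP, C99 and C83, and anti-β-actin as loading control.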"}}}
{"compound": "CC(C)CC[C@H](c1ccc(Cl)cc1)N1CC[C@@H](CC(=O)O)C[C@H]1c1ccc(C(F)(F)F)cc1", "note": "[GSM-1]", "values": [{"measurement": "effect on Aβ peptide variants, G384A PS1 mutant", "setting": "[1]; G384A PS1 mutant", "value": "effectively lowered Aβ42, Aβ40, and Aβ37"}, {"measurement": "effect on Aβ38 levels, PS1 mutants L166P and N135S", "setting": "[1]; PS1 mutants L166P and N135S", "value": "increases in Aβ38 levels"}, {"measurement": "inhibition of Aβ42, PS1 mutants L166P and N135S", "setting": "[1]; PS1 mutants L166P and N135S", "value": "resistant"}]}
{"compound": "COc1cc(/C=C2\\CCCN([C@@H](C)c3ccc(F)cc3)C2=O)ccc1-n1cnc(C)c1", "note": "[Eisai]", "values": [{"measurement": "effects on Aβ38 and Aβ42 in PS1 mutant cell lines", "setting": "[1]", "value": "behaved like the “TorreyPines” compound"}]}
{"compound": "C[C@H](NC(=O)Cc1cc(F)cc(F)c1)C(=O)NC(C(=O)OC(C)(C)C)c1ccccc1", "note": "(stereo partly drawn) [DAPT, N-[N-(3,5-difluorophenacetyl)-L-alanyl]-S-phenylglycine tert-butyl ester]", "values": [{"measurement": "concentration at which inhibition of NICD occurred", "setting": "[2]", "value": "≤ 300", "unit": "nM"}]}
